ChEMBL document CHEMBL4414575, “Yangpumicins F and G, Enediyne Congeners from Micromonospora yangpuensis DSM 45577” (J Nat Prod, 2019)
Converted amounts (≈) assume the structure as drawn. The source made the active and inactive calls. The calls are words filed in the database; no cut-off is given here.

Assays:
Escherichia coli = experiment: Antimicrobial activity against Escherichia coli incubated for 18 hrs by resazurin staining based microbroth dilution assay; assay type: functional
Method in brief: (§1)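 Strains grown overnight, diluted to 10^6 CFU/mL in LB broth. Compounds in DMSO, serially diluted in LB (pg/mL to ng/mL range), mixed 1:1 with bacterial suspension. Vancomycin is the reference, 0.03125–16 μg/mL. Plates incubated 37 °C for 18 h, then resazurin added for read-out. Duplicates per plate.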

SK-BR-3 [1] = experiment: Cytotoxicity against human SKBR3 cells assessed as inhibition of cell viability incubated for 8 hrs by rapid killing based MTT assay; assay type: functional
Method in brief: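 Seeding was 2,000–4,000 cells/well, with 24 h attachment. Compound exposure at varying concentrations lasted only 8 h. Viability was read by CCK-8 absorbance at 450 nm. Mean ± SD of three replicates, with curves fitted.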

Jurkat = experiment: Cytotoxicity against human Jurkat cells assessed as inhibition of cell viability incubated for 72 hrs by MTT assay; assay type: functional, cell-based
Method in brief: (§2)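 Cells seeded at 2,000–4,000 per well and left 24 h. They are then exposed to a range of compound concentrations for 72 h. Survival is read by adding CCK-8 solution and measuring absorbance at 450 nm. Mitomycin is the reference control.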

Staphylococcus aureus [2] = experiment: Potency index, ratio of MIC for vancomycin to MIC for test compound for antimicrobial activity against Methicillin-resistant Staphylococcus aureus; assay type: functional
Method in brief: (§3)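 Overnight bacterial cultures diluted to 10^6 CFU/mL in LB broth, mixed 1:1 with LB holding serial dilutions of test compound (DMSO stocks, 1–512 pg/mL and 1–512 ng/mL series) or vancomycin (0.03125–16 μg/mL). Incubated 37 °C, 18 h, then resazurin added for read-out. Run in duplicate per plate. Index is vancomycin MIC divided by test-compound MIC.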

Caco-2 [3] = experiment: Cytotoxicity against human Caco2 cells assessed as inhibition of cell viability incubated for 72 hrs by MTT assay; assay type: functional, cell-based; details: Caco-2, 72 h; method in brief: as §2
A549 = experiment: Cytotoxicity against human A549 cells assessed as inhibition of cell viability incubated for 72 hrs by MTT assay; assay type: functional, cell-based; details: A549, 72 h; method in brief: as §2
SK-BR-3 [4] = experiment: Cytotoxicity against human SKBR3 cells assessed as inhibition of cell viability incubated for 72 hrs by MTT assay; assay type: functional, cell-based; details: SK-BR-3, 72 h; method in brief: as §2
Staphylococcus aureus [5] = experiment: Antimicrobial activity against Methicillin-resistant Staphylococcus aureus incubated for 18 hrs by resazurin staining based microbroth dilution assay; assay type: functional
Method in brief: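 Overnight culture diluted to 106 CFU/mL in LB broth, mixed 1:1 with compound serially diluted in LB on the plate from DMSO stock (1–512 ng/mL and 1–512 pg/mL series; vancomycin 0.03125–16 μg/mL). Incubated 37 °C for 18 h, then resazurin added to read growth; MIC taken from broth microdilution, duplicate per plate. Strain is a local hospital MRSA isolate.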

Staphylococcus aureus [6] = experiment: Potency index, ratio of MIC for vancomycin to MIC for test compound for antimicrobial activity against Staphylococcus aureus ATCC 29213; assay type: functional; method in brief: as §3
Staphylococcus aureus [7] = experiment: Antimicrobial activity against Staphylococcus aureus ATCC 29213 incubated for 18 hrs by resazurin staining based microbroth dilution assay; assay type: functional; details: ATCC 29213, 18 h; method in brief: as §1
Caco-2 [8] = experiment: Potency index, ratio of YPM G IC50 to compound IC50 for cytotoxicity against human Caco2 cells by MTT assay; assay type: functional
SK-BR-3 [9] = experiment: Potency index, ratio of YPM G IC50 to compound IC50 for cytotoxicity against human SKBR3 cells by MTT assay; assay type: functional

| SMILES | MIC (Escherichia coli) | Activity (SK-BR-3 [1]) | IC50 (Jurkat) | Ratio IC50 (Staphylococcus aureus [2]) | IC50 (Caco-2 [3]) | IC50 (A549) | IC50 (SK-BR-3 [4]) | MIC (Staphylococcus aureus [5]) | Ratio IC50 (Staphylococcus aureus [6]) | MIC (Staphylococcus aureus [7]) | Ratio IC50 (Caco-2 [8]) | Ratio IC50 (SK-BR-3 [9]) |
| --- | --- | --- | --- | --- | --- | --- | --- | --- | --- | --- | --- | --- |
| C[C@@H](O)[C@@]12O[C@]13c1cc(O)c4c(c1N[C@H]2C#C/C=C\C#C[C@H]3O)C(=O)c1c(O)cccc1C4=O | 0.128 ng/mL (≈ 0.281 nM) | Active | 0.24 nM | 1000000 | 3.4 nM | 0.02 nM | 0.86 nM | < 0.001 ng/mL | 1000000 | < 0.001 ng/mL | 10 | 10 |
| O=C1c2ccccc2C(=O)c2c3c(cc(O)c21)[C@@]12O[C@@]1([C@H](O)CO)[C@H](C#C/C=C\C#C[C@H]2O)N3 | – | – | 0.62 nM | – | 55.2 nM | 3.41 nM | 24.2 nM | 0.002 ng/mL (≈ 0.00439 nM) | – | 0.002 ng/mL (≈ 0.00439 nM) | – | – |
| CN[C@H](CC(C)C)C(=O)N[C@H]1C(=O)N[C@@H](CC(N)=O)C(=O)N[C@H]2C(=O)N[C@H]3C(=O)N[C@H](C(=O)N[C@H](C(=O)O)c4cc(O)cc(O)c4-c4cc3ccc4O)[C@H](O)c3ccc(c(Cl)c3)Oc3cc2cc(c3O[C@@H]2O[C@H](CO)[C@@H](O)[C@H](O)[C@H]2O[C@H]2C[C@](C)(N)[C@H](O)[C@H](C)O2)Oc2ccc(cc2Cl)[C@H]1O [VANCOMYCIN] | > 16000 ng/mL | – | – | – | – | – | – | – | – | – | – | – |
| O=C1c2cccc(O)c2C(=O)c2c3c(cc(O)c21)[C@@]12O[C@@]1([C@H](O)CO)[C@H](C#C/C=C\C#C[C@H]2O)N3 | 0.032 ng/mL (≈ 0.0679 nM) | Active | 0.17 nM | 1000000 | 3.16 nM | 0.24 nM | 2.56 nM | < 0.001 ng/mL | 1000000 | < 0.001 ng/mL | 10 | 10 |
| CO[C@@]12[C@H](COC(N)=O)C3=C(C(=O)C(C)=C(N)C3=O)N1C[C@@H]1N[C@@H]12 [MITOMYCIN] | – | – | 430 nM | – | 5800 nM | 270 nM | 1000 nM | – | – | – | – | – |
